Assay outcomes: PubChem BioAssay, Johns Hopkins Ion Channel Center
Rows were chosen to be rich in hits. Some 3.7% of all compounds tested hit in one or more screens of this group.
KCNK3 inh – human KCNK3 channel inhibition, primary screen. O14649. CHO-KCNK3 thallium flux, FluxOR fluorescence; hits give low values. B-score at 10 µM. 0.84% of 340,000 active. AID 602410;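 active means B-score under library mean minus 4 SD, starting fluorescence ratio at most library mean plus 5 SD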;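 further: more negative B-score means stronger inhibition of thallium flux through KCNK3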
Kir21 inh – inhibitors of mouse Kir2.1 inward-rectifier potassium channel; P35561; HEK293-Kir2.1, FluxOR thallium flux fluorescence; hits give low values; B-score at 10 µM; 0.85% of 310,000 active; AID 1672;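 active means fluorescence ratio B-score at or below minus 3 SD of library scores, with starting-brightness B-score within 2 SD, cut at about -4.2 in these data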;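 further: channel flux triggered by added potassium and thallium sulfate stimulus; B-score of peak minus minimum fluorescence over baseline after thallium stimulus; more negative B-score means stronger Kir2.1 block with less thallium influx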
Target sequence (P35561 whole entry, looked up): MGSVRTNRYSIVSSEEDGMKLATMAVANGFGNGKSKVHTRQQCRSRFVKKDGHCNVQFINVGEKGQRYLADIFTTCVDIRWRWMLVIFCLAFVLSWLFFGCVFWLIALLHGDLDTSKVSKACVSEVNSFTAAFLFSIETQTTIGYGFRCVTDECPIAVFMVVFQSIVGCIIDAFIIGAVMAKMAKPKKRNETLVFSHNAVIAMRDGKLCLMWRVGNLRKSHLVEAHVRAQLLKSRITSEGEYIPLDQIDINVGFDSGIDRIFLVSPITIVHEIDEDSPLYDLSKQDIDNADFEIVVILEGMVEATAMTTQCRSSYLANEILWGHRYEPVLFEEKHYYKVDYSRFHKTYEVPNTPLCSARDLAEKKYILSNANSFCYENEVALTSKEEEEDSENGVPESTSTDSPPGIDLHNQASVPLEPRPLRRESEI
KCNK9 block – human KCNK9 channel inhibition; AID 488922; Q9NPC2; 1.2% of 310,000 active; HEK293 KCNK9, FluxOR thallium flux fluorescence; hits give low values; B-score at 10 µM;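 active means ratio B-score over 3 SD below the library mean, with starting fluorescence within 5 SD of its mean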;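 further: negative B-score means less thallium flux so channel inhibition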
hERG protect – shields human hERG channel from block by proarrhythmic agents. CHO-hERG, FluxOR thallium flux, dofetilide IC70 present. Q12809. 0.51% of 310,000 active. activation (rescue from dofetilide block), less the hit threshold, % at 10 µM. AID 1511;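 active means activation above the mean of controls blocked by dofetilide plus 5 SD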;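 further: thallium influx through hERG after potassium depolarization seen as dye fluorescence rise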
KCNQ1 act – human KCNQ1 channel potentiation or activation; CHO-K1 KCNQ1, thallium flux FluxOR fluorescence; hits give high values; B-score at 10 µM; P51787; 0.35% of 310,000 active;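 active means fluorescence ratio B-score, a plate-corrected score, at least three library SD, with initial intensity B-score within 5 SD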
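System: Stable KCNQ1 CHO-K1 line | Incubation: 90 min dye loading and 20 min compound exposure, both at room temperature | Measure: Ratio B score | Medium: Assay buffer for compound exposure, DMSO matched across wells | Compound dosing: Single-concentration screen | Probe or stimulus: K+/Tl+ depolarizing stimulus | Measured by: Kinetic FluxOR fluorescence, 10 s baseline plus 110 s post-stimulus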
KCNQ1 block – human KCNQ1 channel inhibition; P51787; B-score at 10 µM; CHO-K1 KCNQ1, FluxOR thallium flux fluorescence; hits give high values; 1.3% of 310,000 active;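 active means compounds whose thallium flux B-score, printed positive for inhibition, exceeds three library SD while starting fluorescence stays within three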;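 further: channel opened by potassium depolarization with thallium stimulus after 20 min compound exposure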
An asterisk follows results filed as active; i = inactive; · = not tested or not shown.

SMILES | KCNK3 inh | Kir21 inh | KCNK9 block | hERG protect | KCNQ1 act | KCNQ1 block
O=C1C(Cc2ccccc2)Nc2ncnc(N3CCc4ccccc4C3)c2N1Cc1ccc(Br)cc1 (stereo not given) | · | 0.97 | -7.73* | -12.7 | i | i
O=C(C[C@H]1C/C=C\CC[C@H](Cc2ccc(F)cc2)C(=O)OC[C@@H](Cc2c[nH]c3ccccc23)NC1=O)NCCO | i | · | · | · | · | ·
COC(=O)CN(c1ccc(F)cc1)S(=O)(=O)c1ccccc1 | i | -3.56 | i | -5.3 | i | i
CCOc1ccc(CCNC(=O)c2ccc(CS(=O)Cc3ccccc3Cl)o2)cc1 (stereo not given) | i | -4.3* | i | -17.8 | i | i
Cc1cccc(NC2(C(=O)O)CCCC2)c1 | i | · | · | · | · | ·
Cc1ccc(-c2nc3ccccc3o2)cc1NC(=O)c1ccc2c(c1)OCO2 | i | -0.35 | i | -13.7 | i | i
O=C(CSc1nccc(=O)[nH]1)NC1CCCCCC1 | i | · | · | · | · | ·
COC(=O)N/N=C(\C)c1ccc(-n2ccnc2)cc1 | i | -0.92 | i | -2.8 | i | i
S=C(NCCc1ccccc1)NC1CCCCCC1 | i | 0.69 | i | -14.2 | i | i
Cc1cc(C)n(CC(=O)NNC(=O)C2CC(=O)N(Cc3ccccc3Cl)C2)n1 (stereo not given) | i | -1.59 | i | -10.2 | i | i
Cc1ccc(-c2[nH]ncc2/C=N/n2c(COc3ccccc3)nc3ccccc3c2=O)cc1 | i | 1.43 | i | -17.9 | i | i
COCCN1C(=O)C(=O)/C(=C(/O)c2ccc(S(=O)(=O)N3CCCCC3)cc2)C1c1ccc(OC)cc1 (stereo not given) | i | -0.6 | i | -7.0 | i | i
NC(=O)CC[C@H](NC(=O)c1ccc(F)cc1)C(=O)N1CCN(Cc2ccc3c(c2)OCO3)CC1 | i | · | · | · | · | ·
CNc1ccc(/C=C/C(=O)c2ccc3c(c2)OCCO3)cc1[N+](=O)[O-] | i | 0.22 | i | -1.7 | i | 10*
C[C@H](N)c1nnc(SCc2c(Cl)cccc2Cl)o1 | i | 0.35 | i | -19.0 | i | i
COc1ccc(CCCN2CCC(CN3C(=S)NC[C@@H]3Cc3ccccc3)CC2)cc1OC | i | · | · | · | · | ·
COc1ccccc1CCNC(=O)Nc1cccc([N+](=O)[O-])c1 | i | -0.38 | i | -4.3 | i | 6*
CCn1c(=O)c(C(=O)NCCc2ccc(Cl)cc2)c(O)c2ccccc21 | i | 0.26 | i | -5.7 | i | i
CCCCCCCCN1[C@@H](CC(C)=O)c2cc(C(F)(F)F)ccc2S1(=O)=O | i | 1.87 | i | -14.4 | 56* | i
COc1ccc2sc(C)[n+](C)c2c1 | i | 0.02 | i | 4.6* | i | i
C=CC[C@@H](CC(=O)N[C@H](CO)Cc1ccccc1)C(=O)NCCOC(=O)[C@@H](CC=C)CC(=O)OC(C)(C)C | i | · | · | · | · | ·
CC(C)Nc1nc(Oc2ccc(Cl)cc2Cl)cc(C(F)(F)F)n1 | i | 1.55 | i | -10.0 | i | 7*
O=C(NN=C1CCCC1)c1[nH]c2ccc(Cl)cc2c1-c1ccccc1 | i | -1.81 | i | -10.3 | i | 6*
COc1ccc(C)cc1NC(=O)CN1CCCC1c1ccc2c(c1)OCCCO2 (stereo not given) | i | · | · | · | · | ·
O=C1C(SCCO)=C(SCCO)C(=O)c2ccccc21 | -15* | · | · | · | · | ·
SMILES | KCNK3 inh | Kir21 inh | KCNK9 block | hERG protect | KCNQ1 act | KCNQ1 block
CCOP(=O)(OCC)C(NCc1ccccc1)c1ccc(Br)cc1 (stereo not given) | i | -4.26* | i | -2.2 | i | i
CC(=O)Nc1ccc(NC(=O)CCC(=O)Oc2ccc(C)cc2)cc1 | i | -0.61 | i | -4.1 | i | i
COc1ccccc1C/C(N)=N/OC(=O)COc1cc(C)cc(C)c1C | i | -0.7 | i | -3.5 | i | i
COc1ccc(OC)c(S(=O)(=O)N2CCC(C(=O)Nc3cccc(C)c3)CC2)c1 | i | 1.78 | -7.92* | -17.1 | i | 6*
Cc1ccc(S(=O)(=O)NC(CC(C)C)C(=O)Oc2ccc3c4c(c(=O)oc3c2)CCC4)cc1 (stereo not given) | i | -0.15 | i | -7.2 | i | 6*
O=C(CNC(=O)Cc1ccccc1)NCc1cccc(C(F)(F)F)c1 | i | -0.26 | i | -9.8 | i | i
CCOc1cc(CNCCO)cc(Br)c1OCc1ccc(Cl)cc1Cl | i | -13* | -7.8* | -16.9 | i | i
COc1cc(C)cc(OC)c1OCC(=O)Nc1cc(C)on1 | i | · | · | · | · | ·
O=C1C(=O)N(Cc2ccco2)C(c2cccs2)/C1=C(\O)c1cccc([N+](=O)[O-])c1 (stereo not given) | i | -1.22 | i | -6.0 | i | i
CCN(C(=O)COC(=O)c1c(NC(C)=O)sc(C)c1C)c1c(N)n(Cc2ccccc2)c(=O)[nH]c1=O | i | · | · | · | · | ·
CCOc1cccc(C(=O)Nc2ccccc2C(=O)N2CCN(C)CC2)c1 | i | -2.23 | i | -2.8 | i | i
CCOC(=O)CNC(=O)CSc1nc(Cc2cccs2)nc2ccccc12 | i | -2.8 | i | 5.2* | i | i
CCOc1ccc(S(=O)(=O)NC(Cc2c[nH]c3ccccc23)C(=O)O)cc1 (stereo not given) | i | -0.22 | i | -2.9 | i | i
Cc1ccc(Cc2c[nH]c(=S)s2)cc1 | i | 1.04 | i | 26.6* | 38* | i
Cc1cc(C)nc(/N=C(\N)Nc2ccc(CC(=O)OC(C)C)cc2)n1 | i | -2.81 | i | -9.9 | 10* | i
CCCCc1n[nH]c(=S)n1Cc1ccc(Cl)cc1 | i | -0.89 | -10* | -4.0 | i | i
COc1ccc(C(=O)OC(COc2ccccc2)Cn2ccnc2)cc1 (stereo not given) | i | -7.01* | i | -6.9 | i | i
C/C(=N\Nc1nc2ccccc2[nH]1)c1ccc(Cl)s1 | i | 1.37 | i | -8.2 | 11* | i
Cc1cc(/C=N/n2c(COc3ccccc3)nc3ccccc3c2=O)c(O)c([N+](=O)[O-])c1 | i | 1.18 | i | -12.5 | i | 13*
CC(C)NC(=O)N(C)C[C@H]1Oc2ccc(NC(=O)NC3CCCCC3)cc2C(=O)N([C@H](C)CO)C[C@@H]1C | i | · | · | · | · | ·
O=C(Cc1ccc(S(=O)(=O)N2CCOCC2)s1)N(Cc1ccccc1)c1ccccc1 | i | -0.27 | i | -17.1 | i | i
